T cell modulator – modulators of CD8 T cell-vesicle binding, primary screen, mouse 2C CD8+ T cells, flow cytometry. 2C CD8+ T cell-vesicle binding; stronger effect = lower value. response (vesicle binding), % at 7 µM. actives 0.068% (n = 330,000);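 active means response, share of CD8 T cells binding vesicles, and their 90th percentile fluorescence all below set limits, cut at about 80% in these data, passing the limit was not always enough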;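 further: values below 100% mean blocked vesicle binding to the CD8+ T cells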
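Incubation: binding step 1.5 h, 37 °C, antibody labelling 20 min, ice; system: murine 2C transgenic CD8+ T lymphocytes; technique: cytometric PE anti-B7-1 and Alexa647 anti-CD8 signals after 1% paraformaldehyde fixation; also added: QL9-charged Drosophila Ld/ICAM-1/B7-1 vesicles; control set: naked versus QL9-loaded vesicles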
GPR7 antag – GPR7 receptor antagonists, primary screen, cell-based, fluorescence, single concentration; Neuropeptides B/W receptor type 1 (Homo sapiens), P48145; GPR7-expressing cells, fluorescence antagonist assay; inhibition, % at 4.4 µM; actives 1.1% (n = 290,000); AID 1861, 2009; in the data active means inhibition above about 16%, passing the limit was not always enough;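 further: cells stimulated with the agonist NPW; 0% = agonist with vehicle and 100% = vehicle without agonist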
p-CIP stab down – p/CIP-EGFP fusion destabilizers, primary screen, fluorescence, F442A cells | Q05BA5 | 16 h | decrease of EGFP signal, % at 10 µM | actives 0.01% (n = 290,000);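 active means EGFP signal decrease of at least 30% at 10 µM or well 3 SD below plate mean, unless failing retest; inactive means the rest, including hits failing retest or dose response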
DSG3 Ab inh – inhibitors of pemphigus antibody binding to DSG3, primary screen, biochemical, bead-based, flow cytometry, scFv-GFP; DSG3-coupled beads, scFv-anti-DSG3-GFP binding; stronger effect = lower value; AID 588358, 2011; actives 0.48% (n = 310,000); Desmoglein-3 (Homo sapiens), P32926; binding (percent of control), % at 10 µM;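 active means binding more than 3 SD below its plate's average and above zero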;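 further: hits lower antibody fragment binding to DSG3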
CHT PAM – CHT positive allosteric modulators, primary screen, cell-based, membrane potential dye, choline EC20 | AID 488977, 2010 | B-score at 10 µM | actives 0.49% (n = 310,000) | CHT-expressing cells; stronger effect = higher value; LV-AA mutant CHT in HEK293 cells;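 active means initial fluorescence not abnormally high and integrated response B-score, plate-corrected, over 3 SD above library mean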
CHT inh – inhibitors of human choline transporter CHT; actives 0.86% (n = 310,000); CHT-expressing cells, membrane potential dye, choline response; stronger effect = lower value; AID 488975, 2010; High affinity choline transporter 1 (Homo sapiens), Q9GZV3; B-score at 10 µM;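 active means B-score over 3 SD under the library average, and starting fluorescence ratio not unusually high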;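 further: choline stimulus applied at its EC90 after an EC20 pre-addition; B-score computed on integrated fluorescence ratio after choline addition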
CHT act confirm – CHT activators, confirmation, cell-based, membrane potential dye, duplicate. activation, % at 10 µM. actives 91% (n = 2,500). shares compounds with CHT PAM. CHT-expressing cells, membrane potential dye fluorescence (FDSS); % of choline EC20–EC90 response window; HEK293 expressing CHT LV-AA mutant; choline added at its EC20;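 active means primary screen active, with duplicate mean activation above negative control mean plus 3 SD, cut at about 11% in these data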
HEK293 MP dye – membrane potential response in parental HEK293 cells, counter-screen for CHT activator project, cell-based, membrane potential dye; ratio readout change at 10 µM, hits read low; AID 623908, 2012; membrane potential dye fluorescence (FDSS); measured after EC20 choline addition; actives 62% (n = 2,500); shares compounds with CHT PAM;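 active means duplicate-averaged ratio beyond 3 SD from buffer wells, up or down, though filed actives are nearly all decreases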
Starred values were filed as active, the others as inactive; i = inactive; . = no result given. Only some compounds are listed: those with a hit (about 2.3% of all), similar ones and a draw of the others.

SMILES	T cell modulator	GPR7 antag	p-CIP stab down	DSG3 Ab inh	CHT PAM	CHT inh	CHT act confirm	HEK293 MP dye
CCN1CCN(Cc2cc(=O)oc3ccc(C)cc23)CC1	197	-21	-13	109	i	i	44*	-46*
COc1ccccc1CN1CCc2c([nH]c3ccccc23)C1	225	2	-1	115	i	i	.	.
Cn1nnc2c[n+](CC(=O)c3ccc(Cl)cc3)cc(Br)c21	328	-6	3	109	i	i	59*	-89*
CN(CCO)S(=O)(=O)c1ccc2c(c1)C(=NNC(N)=O)c1cc(S(=O)(=O)N(C)CCO)ccc1-2	174	6	3	-5.9*	8.2*	i	42*	-43*
O=C(NC1(C(F)(F)F)Oc2ccccc2O1)N1CCCC1	234	0	-5	.	6.6*	i	0	i
O=C(NC1CCSc2ccccc21)c1cc([N+](=O)[O-])ccc1N1CCOCC1 (centres undefined)	533	.	.	102	6.4*	i	6	i
COc1cccc(CNC(=O)CCC2CCCN(c3cc(C)nc(N(C)C)n3)C2)c1 (centres undefined)	304	16	-1	.	i	i	48*	-40*
O=C(CCc1ccccc1)NCC(c1ccco1)N1CCc2ccccc21 (centres undefined)	499	.	.	112	7.5*	i	14*	i
Cc1noc(C)c1C(=O)OCC(=O)Nc1cc(Cl)ccc1Oc1ccccc1	191	0	-7	107	6.7*	i	28*	i
O=C(COC(=O)C1(c2ccc(F)cc2)CCCC1)N1CCN(C(=O)c2ccco2)CC1	117	0	-8	105	i	i	.	.
Cc1cc(C)n2nc(C(=O)Nc3ccc4c(c3)OCO4)nc2n1	312	-1	-13	110	7.6*	i	30*	-35*
COc1ccc(OC)c2c(C)cc(NCCN3CCOCC3)nc12	867	-9	-14	105	9.2*	i	65*	-60*
Cc1nc(C)c(C(=O)OCC(=O)N(C)c2ccccc2)s1	.	.	.	100	.	.	.	.
CCc1cc2c(CN3CCN(CCO)CC3)cc(=O)oc2cc1O	262	-15	0	80	i	i	37*	-30*
Cc1cc(NC(=O)CSc2nnc(Cc3cccn3C)n2CCc2ccccc2)no1	369	11	-12	100	i	i	.	.
O=C(OCc1ccccc1C(F)(F)F)c1ccc(Br)c(S(=O)(=O)N2CCOCC2)c1	.	.	.	99	.	.	.	.
NC1C2CN(c3nc4c(cc3F)c(=O)c(C(=O)O)cn4-c3ccc(F)cc3F)CC12 (centres undefined)	397	-6	-14	98	7.9*	i	60*	-67*
Cc1[nH]c2ccccc2c1/C=N/NC(=O)c1cccc(F)c1	160	-7	-4	93	i	i	.	.
NC(=O)C1(NC2CCCCC2)CCN(Cc2ccccc2)CC1	.	.	.	95	.	.	.	.
O=C(Nc1cc(Cl)cc2c1-c1ccc(Cl)cc1C2O)C(Cl)Cl (centres undefined)	.	.	.	104	.	.	.	.
O=C(CCNC(=O)c1ccc([N+](=O)[O-])cc1)Nc1cc(C(F)(F)F)ccc1N1CCOCC1	.	.	.	102	.	.	.	.
O=C(NCC(c1ccco1)N1CCCC1)c1cccc(NS(=O)(=O)c2ccc(Br)cc2)c1 (centres undefined)	263	.	.	113	i	i	.	.
COc1cc(/C=N/O)cc(Br)c1OCc1ccc(Cl)cc1	202	-15	1	101	i	i	.	.
Cc1cc(C)c2c(CN3CCN(C)CC3)cc(=O)oc2c1	464	-2	-8	118	i	i	46*	-42*
O=C1CCCC(=O)N1c1ccc(F)cc1	340	-13	-8	92	i	i	.	.
SMILES	T cell modulator	GPR7 antag	p-CIP stab down	DSG3 Ab inh	CHT PAM	CHT inh	CHT act confirm	HEK293 MP dye
COc1ccccc1CNc1cc(CSc2ccc(Cl)cc2)nc(C)n1	177	0	-5	98	i	i	23*	i
Cc1cc(C(=O)COc2ccc(Br)cc2F)c(C)n1CC1CCCO1 (centres undefined)	.	.	.	97	.	.	.	.
C[C@@H]1ON(C)[C@H]2C[C@H]3c4[nH]c5ccc(-c6ccc7c(c6)OCO7)cc5c4CCN3C[C@@H]12	.	.	.	101	.	.	.	.
CCC(CC)c1nnc(NC(=O)c2nc3nc(C)cc(C)n3n2)s1	340	1	-2	103	7.3*	i	30*	-31*
CN(C)/C=C1\C(=O)ON=C1c1ccccc1	776	-6	7	107	i	i	.	.
CCCCn1c(N)c(N(CCOC)C(=O)CN(C)CC(=O)Nc2ccc(Cl)c(Cl)c2)c(=O)[nH]c1=O	318	.	.	104	.	.	.	.
Cc1cc(C)n2nc(C(=O)OCC(=O)NC3CCS(=O)(=O)C3)nc2n1 (centres undefined)	.	.	.	102	.	.	.	.
CCCn1c(=S)[nH]c2cc(C(=O)N3CCN(c4ccc(F)cc4)CC3)ccc2c1=O	.	.	.	95	.	.	.	.
CN(C)c1ccnc(Nc2ccc(O)cc2)c1C#N	162	1	3	103	7*	i	52*	-46*
Cc1ccc(-c2nc3cc(Cl)ccc3o2)cc1	272	2	-3	.	i	i	.	.
CC[n+]1ccc(C)c2cc(SC(F)(F)F)ccc21	480	1	13	92	6.9*	i	33*	-52*
CC(C)Nc1ncnc2c1cnn2Cc1ccccc1Cl	198	31	0	89	i	i	.	.
O=c1[nH]c(=O)n2ncnc2[nH]1	.	.	.	105	.	.	.	.
C#CCOCCOCCOCCNc1nc(N2CCN(C(=O)CCCCCCCCCCNC(=O)[C@H](CCCCN)n3cc(C)nn3)CC2)nc(N2CCN(C(=O)CCCCCCCCCCNC(=O)[C@@H]([C@H](C)O)n3cc(C)nn3)CC2)n1	411	.	.	106	i	i	2	-40*
C[C@H](O)[C@@H]1C(=O)N2CCc3ccc(-c4ccccc4)cc3[C@@H]2C[C@@H]1N(C)C(=O)Nc1cc(Cl)cc(Cl)c1	.	.	.	97	.	.	.	.
CCn1cc(C(=O)NCCCN(CC(C)C)CC(C)C)c(=O)c2cc(S(=O)(=O)N(C)C3CCCCC3)ccc21	306	-12	-7	84	i	i	.	.
CCOC(=O)c1sc2nccc(N(C)C)c2c1N=CN(C)C	344	-12	-13	103	7.2*	i	60*	-52*
CCOC(=O)CSc1ccc2nnc(-c3ccncc3)n2n1	351	-5	4	99	i	i	12*	-33*
